{
  "source": "paper PMC3428850",
  "about": "(Molecular cancer therapeutics, 2012)",
  "key": {"[1]": {"system": "MCF7 cells", "experiment": "cell growth inhibition, SRB assay, 5-day continuous exposure", "type": "cell-based, human", "outline": "(§1)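 Human cancer cells in RPMI 1640 with 10% FBS, penicillin/streptomycin, at 37 °C and 5% CO2. Test compound (10 mM DMSO stock) given by continuous exposure for 5 days. Growth measured by SRB assay. […] Means ± SD of 3 independent experiments.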"}, "[2]": {"system": "T47D cells", "experiment": "cell growth inhibition, SRB assay, 5-day continuous exposure", "type": "cell-based", "details": "Homo sapiens, 120 h", "outline": "as §1"}, "[3]": {"system": "MDA-MB-231 cells", "experiment": "cell growth inhibition, SRB assay, 5-day continuous exposure", "type": "cell-based", "details": "Homo sapiens, MDA-MB-231, 120 h", "outline": "as §1"}, "[4]": {"system": "MCF7 cells", "experiment": "clonogenic survival assay", "type": "cell-based, human", "details": "MCF7, 1 μM, 16 hr exposure, single agent", "outline": "(§2)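 Cells in RPMI 1640/10% FBS were exposed in 6-well plates for 16 h to etoposide or doxorubicin with or without test compound (1 μM), or to test compound alone. Cells then harvested and reseeded in drug-free medium. Colonies stained with crystal violet after 10-14 days and counted automatically. Fold enhancement = survival with cytotoxic alone / survival with cytotoxic + 1 μM test compound. Means ± SD, n = 3.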"}, "[5]": {"system": "T47D cells", "experiment": "clonogenic survival assay", "type": "cell-based, human", "outline": "as §2"}, "[6]": {"system": "V3-YAC cells", "experiment": "clonogenic survival assay, DNA-PKcs-proficient cells", "type": "cell-based, Chinese hamster", "outline": "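Chinese hamster ovary V3 cells (DNA-PKcs-deficient) and V3-YAC cells (human DNA-PKcs on YAC; kept under G-418 500 μg/ml) in RPMI 1640/10% FBS. Etoposide alone or with 1 μM test compound, or test compound alone, for 16 h. Reseeded drug-free. Crystal violet colony counts after 10-14 days. Fold enhancement as survival ratio. Means ± SD of 3 independent experiments.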"}, "[7]": {"type": "in vivo, mice", "details": "for concentration at 60 min / concentration at 120 min: female, CD1-nu/nu (athymic), mouse, intravenous, 12.5 mg/kg", "outline": "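Female athymic CD1-nu/nu mice kept in SPF isolators, bearing MCF7 or SW620 xenografts (650 mm³). Test compound 12.5 mg/kg i.v. in equimolar phosphoric acid/saline, pH 5. Tumours homogenised in PBS (1:3 w/v) on ice. Plasma and tumour concentrations by LC-MS/MS. Means ± SD of 3 mice per time point.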"}, "[8]": {"biological_target": "DNA-PK (Homo sapiens, UniProt P78527)", "experiment": "DNA-PK ex vivo pharmacodynamic assay, p53 peptide", "set-up": "species or system mice", "details": "SW-620, mouse, iv, read-out: inhibition of DNA-PK activity ex vivo in tumour", "outline": "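SW620 s.c. xenografts in female athymic CD1-nu/nu mice. Test compound 2.5 or 25 mg/kg i.v. (vehicle equimolar phosphoric acid, pH 5) or vehicle alone. Killed after 1 or 4 h. Tumours excised and homogenised. DNA-PK activity by ELISA of DNA-PK-dependent p53 peptide (Ser15) phosphorylation in homogenates. 3 mice per time point, mean ± SD.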"}, "[9]": {"experiment": "solubility", "type": "physicochemical", "details": "compared with NU7441"}, "[10]": {"biological_target": "PI-3K γ (Homo sapiens, UniProt P48736)", "sequence (P48736 whole entry, species assumed, canonical isoform)": "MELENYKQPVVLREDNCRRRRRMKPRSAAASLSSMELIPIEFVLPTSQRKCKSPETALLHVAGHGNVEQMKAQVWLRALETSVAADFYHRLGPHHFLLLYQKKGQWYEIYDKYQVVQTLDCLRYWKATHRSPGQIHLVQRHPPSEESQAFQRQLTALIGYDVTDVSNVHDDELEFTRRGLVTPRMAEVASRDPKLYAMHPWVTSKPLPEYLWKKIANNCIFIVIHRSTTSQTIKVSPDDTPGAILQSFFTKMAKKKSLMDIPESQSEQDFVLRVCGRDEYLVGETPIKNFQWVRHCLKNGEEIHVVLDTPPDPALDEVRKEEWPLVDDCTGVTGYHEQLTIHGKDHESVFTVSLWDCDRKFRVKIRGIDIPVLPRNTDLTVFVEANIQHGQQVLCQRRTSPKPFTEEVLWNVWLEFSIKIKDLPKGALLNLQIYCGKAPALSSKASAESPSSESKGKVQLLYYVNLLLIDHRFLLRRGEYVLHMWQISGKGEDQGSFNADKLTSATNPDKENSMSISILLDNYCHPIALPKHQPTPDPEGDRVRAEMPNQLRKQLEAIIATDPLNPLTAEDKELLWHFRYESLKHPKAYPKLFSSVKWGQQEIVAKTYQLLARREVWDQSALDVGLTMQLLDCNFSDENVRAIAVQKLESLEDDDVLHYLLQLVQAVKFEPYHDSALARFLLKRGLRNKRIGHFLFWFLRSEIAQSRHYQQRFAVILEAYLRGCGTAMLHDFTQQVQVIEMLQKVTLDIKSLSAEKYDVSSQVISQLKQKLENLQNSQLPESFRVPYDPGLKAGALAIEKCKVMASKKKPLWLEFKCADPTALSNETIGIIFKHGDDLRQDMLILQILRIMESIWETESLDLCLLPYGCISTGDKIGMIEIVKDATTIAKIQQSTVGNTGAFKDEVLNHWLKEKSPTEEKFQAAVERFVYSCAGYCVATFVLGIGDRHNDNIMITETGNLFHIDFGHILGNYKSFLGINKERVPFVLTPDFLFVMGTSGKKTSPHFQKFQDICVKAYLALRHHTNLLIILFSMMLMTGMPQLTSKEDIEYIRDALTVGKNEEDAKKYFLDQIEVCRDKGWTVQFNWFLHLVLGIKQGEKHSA", "experiment": "cell-free assay, PI-3K isoforms", "type": "biochemical", "details": "Supplementary Figure 1"}, "[11]": {"details": "read-out: inhibition of cell growth"}},
  "note": "Values joined by “and” are separate entries in the source; they are usually repeats but may differ in a detail not shown here. Equal entries are not always repeated. Where two headings read alike, the source gives them in different places.",
  "data": [
    {"smiles": "CCN1CCN(CC(=O)Nc2ccc(-c3cccc4c(=O)cc(N5CCOCC5)oc34)c3sc4ccccc4c23)CC1", "note": "[KU-0060648, 2-(4-ethylpiperazin-1-yl)-N-(4-(2-morpholino-4-oxo-4H-chromen-8-yl)dibenzo[b,d]thiophen-1-yl)acetamide]", "values": [
      {"measurement": "GI50", "setting": "[1]; Homo sapiens, MCF7, 120 h", "value": 270, "unit": "nM"},
      {"measurement": "total cell growth over 5 days, of DMSO treated controls", "setting": "[1]; MCF7, 1 μM", "value": 4, "unit": "%"},
      {"measurement": "inhibition of cell growth", "setting": "[1]; MCF7, 1 μM, 5 days, 1 µM", "value": "> 95% and > 50%"},
      {"measurement": "GI50", "setting": "[2]", "value": 410, "unit": "nM"},
      {"measurement": "inhibition at 1 µM", "setting": "[2]; [11]", "value": "> 50", "unit": "%"},
      {"measurement": "GI50", "setting": "[3]", "value": 1000, "unit": "nM"},
      {"measurement": "inhibition at 1 µM", "setting": "[3]; [11]", "value": "> 50", "unit": "%"},
      {"measurement": "overall cell survival (clonogenic)", "setting": "[4]", "value": "≥ 80", "unit": "%"},
      {"measurement": "Fold enhancement of doxorubicin cytotoxicity (survival cytotoxic alone/survival cytotoxic + 1 μM KU-0060648)", "setting": "[5]; 100 nM doxorubicin, 16 hr", "value": "58±35", "unit": "fold"},
      {"measurement": "overall cell survival (clonogenic)", "setting": "[5]; 1 μM, 16 hr exposure, single agent", "value": "≥ 80", "unit": "%"},
      {"measurement": "fold enhancement of etoposide cytotoxicity", "setting": "[6]; 1 μM KU-0060648, 16 hours", "value": "> 13", "unit": "fold"},
      {"measurement": "reduction in cell viability, compound alone", "setting": "[6]; 1 μM, 16 hours", "value": "< 15", "unit": "%"},
      {"measurement": "concentration maintained in the tumour", "setting": "[7]; MCF7 xenografts, 12.5 mg/kg i.v., for at least 4 hours", "value": "over 1 μM"},
      {"measurement": "concentration at 60 min", "setting": "[7]; plasma", "value": "1000 ± 600", "unit": "nM"},
      {"measurement": "concentration at 120 min", "setting": "[7]; plasma", "value": "800 ± 500", "unit": "nM"},
      {"measurement": "concentration at 60 min", "setting": "[7]; tumour (MCF7 xenograft)", "value": "7000 ± 3800", "unit": "nM"},
      {"measurement": "concentration at 120 min", "setting": "[7]; tumour (MCF7 xenograft)", "value": "4700 ± 1100", "unit": "nM"},
      {"measurement": "inhibition at 25 mg/kg", "setting": "[8]", "value": "~100", "unit": "%"},
      {"measurement": "fold greater solubility", "setting": "[9]", "value": "> 500", "unit": "fold"},
      {"measurement": "potency rank among the four PI-3K isoforms", "setting": "[10]", "value": "least potency"}
    ]}
  ]
}
